SMILES strings stand for the structures. The campaign covered roughly 190,000 compounds. About 1,300 (0.68%) were called active. This excerpt belongs to a sample that is enriched for actives. Unmarked numbers belong to inactive results.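 The calls were made as follows: active = primary screen inhibition at 20 µM above a set limit (cut at about 50% in these data); inactive = the rest.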

The test system of the test is diaphorase (Clostridium kluyveri). In words: diaphorase inhibitors and chemical oxidizers, primary screen, counter-screen for diaphorase-coupled primary assays, biochemical, uHTS, resorufin fluorescence (AID 1217).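 Also: plate controls were DMSO with full reaction for no effect and wells lacking NADH for full effect.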 Particulars: diaphorase resazurin-to-resorufin fluorescence, NADH, 16 min; at 20 µM; active compounds read high. The gist of the method: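 System: Bacterial diaphorase enzyme (C. kluyveri) | Incubation: 16-min room-temperature incubation before reading | Benchmarks: No-NADH positive control and DMSO neutral control | Measured by: Resorufin fluorescence 544/590 nm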
In general terms: A counterscreen serves to expose hits that act by an unwanted route or on another target.
With `COc1ccc(-c2nn(CCC#N)cc2C(=O)O)cc1`, the inhibition was 0.1%.
With `COc1ccc(NC(=O)c2cn(CCC#N)nc2-c2ccc([N+](=O)[O-])cc2)cc1`, the inhibition is 1.1%.
In the case of `CN(C)c1nc(N(C)C)nc(N(C#N)CCCl)n1`, the inhibition was -15.8%.
For `COc1ccccc1-n1c(O)c(C=NC2CC2)c(=O)[nH]c1=O`, the inhibition is 7.4%.
The value for `Cc1ccc2c(c1)=C/C(=C\c1c(O)[nH]c(=O)[nH]c1=O)C(=O)N=2` was 65.8% (active); that for `O=C(Cc1ccccc1)N1CCN(C2CCCCCC2)CC1` was 19.6%.
Turning to `COc1ccccc1N=Nc1c(O)[nH]c(=S)[nH]c1=O`, the inhibition was 51.2% (active).
Take `COc1cccc(N2C(=O)NC(=O)/C(=C\c3ccc([N+](=O)[O-])s3)C2=O)c1`: the inhibition is 27.2%.
In the case of `O=C1N=c2ccccc2=C/C1=C\c1c(O)[nH]c(=S)[nH]c1=O`, the inhibition was 20%.
With `COc1ccccc1N=C1SCCCN1C`, the inhibition was 7.6%.

As a reminder, the inhibition is the drop in the measured response relative to a control, in per cent.

(Values after PubChem BioAssay AID1217 (Sanford-Burnham Center for Chemical Genomics, 2008).)
